Screens deposited in PubChem by several laboratories.
Shown are actives, neighbours in structure and some others; about 10% of the full set was active somewhere.
Lmaj promast: Leishmania major promastigote growth inhibition; hit rate 9% among 200,000; inhibition, % at 10 µM; Leishmania major promastigotes, resazurin fluorescence viability; AID 1063; in the data active means inhibition above about 50%;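 further: promastigotes grown with compound for 44 hours at 28 °C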
PMI act hi M6P: activators of human phosphomannose isomerase at near-saturating mannose 6-phosphate; P34949; coupled PMI enzyme assay, resazurin fluorescence, 20 min; active compounds read high; 1 = untreated enzyme, 0 = substrate-free blank; activation factor at 20 µM; hit rate 0.34% among 190,000;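 active means activation factor of 2 or more at 20 µM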
Target sequence (P34949 whole entry, looked up): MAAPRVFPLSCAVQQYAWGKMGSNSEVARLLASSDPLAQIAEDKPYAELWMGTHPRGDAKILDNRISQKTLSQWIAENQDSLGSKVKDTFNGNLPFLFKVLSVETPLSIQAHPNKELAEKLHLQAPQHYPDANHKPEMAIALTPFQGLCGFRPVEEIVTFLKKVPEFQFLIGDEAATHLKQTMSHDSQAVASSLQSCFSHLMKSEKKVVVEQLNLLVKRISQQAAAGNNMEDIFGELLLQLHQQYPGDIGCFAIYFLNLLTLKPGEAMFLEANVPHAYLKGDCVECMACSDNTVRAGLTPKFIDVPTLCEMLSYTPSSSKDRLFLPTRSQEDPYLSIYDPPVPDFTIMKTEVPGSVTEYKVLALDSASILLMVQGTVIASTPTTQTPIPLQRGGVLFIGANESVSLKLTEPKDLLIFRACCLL
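Technique: Diaphorase-driven resazurin-to-resorufin fluorescence, excitation 544, emission 590 nm | Assay system: Human PMI in coupled enzyme assay | Times: Enzyme reaction with compound 20 min at room temperature | Medium: HEPES-buffered pH 7.4 with magnesium and detergent | Reagent: Mannose-6-phosphate 1.0 mM (near-saturating) plus 0.22 mM NADP+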
PMI activator: activators of human phosphomannose isomerase | P34949 | purified human PMI, coupled resazurin fluorescence, 20 min; active compounds read high; 1 = vehicle control, 0 substrate-free wells | activation factor at 20 µM | hit rate 0.005% among 190,000 | AID 1214;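 active means activation factor of 2 or more at 20 µM, relative to plate controls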
Diaphorase act: diaphorase activation or chemical reduction counter-screen; Diaphorase/resazurin coupled assay, resorufin fluorescence, 16 min; active compounds read high; 1 = vehicle wells, 0 = NADH-free wells; activation factor at 20 µM; hit rate 0.005% among 190,000; AID 1229;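 active means diaphorase activity raised at least twofold by the compound at 20 µM; inactive means activation factor below 2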
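Assay system: bacterial diaphorase enzyme (C. kluyveri) / Input: enzyme 0.07 U/mL final / Medium: 50 mM HEPES pH 7.4 with 4.542 mM MgCl2, 0.005% Tween 20 / Doses: single compound dose of 20 µM, 1% DMSO final / Incubation: 16 min enzyme reaction, ambient temperature / Signal: fluorescence, excitation 544 nm and emission 590 nm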
WT yeast gro inh: growth inhibition of WT yeast, mitochondrial fusion screen; AID 1362; mitochondrial fusion phenotypic screen, WT strain; hit rate 2.1% among 190,000; inhibition, % at 10 µM; in the data active means inhibition above about 58%; tested in S. cerevisiae
Numbers without * were called inactive; / = no result given.

SMILES	Lmaj promast	PMI act hi M6P	PMI activator	Diaphorase act	WT yeast gro inh
CC(=O)Nc1ccc(-c2csc(Nc3ccc(Cl)cn3)n2)cc1	58.8*	0.9	1	0.9	19.2
CC(C)(C)C(=O)N1CCc2cc(-c3csc(N)n3)ccc21	58.6*	1.1	1	0.9	-1.0
C=CCN1C(=O)S/C(=C/c2ccc(Sc3nc4ccccc4[nH]3)o2)C1=O	41.3	0.9	0.6	0.8	3.6
Cc1ccc(NS(=O)(=O)c2ccc(NC(=O)c3cccc(NC(=O)C(C)C)c3)cc2)cc1	55.6*	0.9	0.9	0.8	-2.5
CCC1Oc2ccc(C)cc2N(CC(=O)NCCCN2CCCCC2CC)C1=O (stereo not drawn)	17.4	0.9	0.9	0.9	81.4*
C/C(=N\OCc1ccccc1)c1c(O)cc(C(C)C)n(-c2ccccc2)c1=O	-0.5	1	1.1	0.9	4.6
Cc1nc2cc(C(=O)N3CCc4ccccc43)ccc2n1-c1ccc(F)c(F)c1	-1.7	1	1	0.9	20.4
COc1ccc(C(=O)C2CCCN(C(=O)C3=CCCC3)C2)c(C)c1 (stereo not drawn)	-5.5	1	1	0.9	-7.7
C/C(=N\NC(=S)NCc1ccccc1)c1ccc2ccccc2c1OC(F)F	-2.8	0.9	0.9	0.9	68.2*
Cc1ccc(NC(=O)c2c(O)c3ccccc3n(C)c2=O)nc1	70.9*	1	1	1.3	8.2
CC(=O)Nc1ccc(Nc2ncnc3c2cnn3-c2ccccc2)cc1	8.8	1	1	0.9	-3.7
Cc1cccc(/C=C/C(=O)c2cc(Br)ccc(=O)c2O)c1	99.6*	1.6	1.4	0.7	3.4
O=C(Nc1ccc(Cl)cc1)/C(=C/c1cccc(O)c1)c1nc2ccccc2s1	100.4*	0.9	0.8	0.7	54.2
CCOC(=O)c1cc2c(=O)n3ccccc3nc2n(C(C)C)c1=NC(=O)c1c(-c2ccccc2Cl)noc1C	87.5*	0.9	1	0.8	50.6
O=C(NC1CC1)C1CCN(C2CCN(C(=O)/C=C/c3ccc(F)cc3)CC2)CC1	65.5*	1.1	1	1	6.2
CC1=NN(c2ccc(Cl)cc2)C(=O)C1	1.3	1.1	1.3	1	18.9
COC(=O)C1=C(C)OC(N)=C(C#N)C1c1ccccc1 (stereo not drawn)	-8.5	1.1	1	1.1	6.7
CCN(CC)C(=O)NCc1c(C)cc(C)cc1C	-2.0	1.1	1	1	-3.4
Cc1ccc(COc2ccc(Br)cc2/C=N/O)cc1	6.8	0.8	0.8	0.7	51.8
O=C(c1cc([N+](=O)[O-])cc([N+](=O)[O-])c1)N1CCCc2ccccc21	78.5*	0.8	0.9	0.7	19.6
Cc1[nH]nc2c1C(C(C)c1ccccc1)C(C#N)=C(N)O2 (stereo not drawn)	13.6	1.1	1	0.9	-9.0
COc1cc(CNn2nnnc2N)cc(Br)c1OCc1c(Cl)cccc1Cl	94.1*	1	1	0.8	2.4
Cc1ccc(NC(=O)ON=C2CCCC2)cc1	84.2*	0.9	0.8	0.8	8.9
CC(=O)Nc1ccc(S(=O)(=O)Oc2ccc(C=O)cc2)cc1	78.3*	1.2	1.2	0.9	16.2
CCOC(=O)CSc1n[nH]c(NC(C)=O)n1	-4.2	1	1	0.9	4.8
SMILES	Lmaj promast	PMI act hi M6P	PMI activator	Diaphorase act	WT yeast gro inh
COc1ccc(CCn2c(C)cc(C(=O)CCl)c2C)cc1OC	88.6*	1.1	1.1	0.9	-6.6
Cc1ccc(-c2csc(NC(=O)c3cc([N+](=O)[O-])ccc3N3CCOCC3)n2)cc1	5.3	1	1	1.1	13.9
CN(C)c1ccc(N2CC(C)(C)C2=O)cc1	-3.9	0.9	1	0.9	-23.8
CC(C)(C)c1ccc(OCC(=O)N/N=C/c2ccc(N3CCOCC3)cc2)cc1	0.2	0.8	0.9	0.7	55.2
Cc1nn(-c2ccccc2)c(C)c1[N+](=O)[O-]	-2.9	0.9	1	0.9	-18.8
O=C1C2CCCN2C(=O)N1CCCCN1CCN(c2ccccc2)CC1 (stereo not drawn)	0.5	1.2	1.2	0.9	-0.1
O=C(CN1CCN(Cc2ccccc2)CC1)N1CCCc2c1c(=O)oc1ccc(O)cc21	9.9	1	0.9	0.8	2.9
Cc1oc(C(C)(C)C)cc1C(=O)Nc1cccc(C(=O)O)c1	-6.6	1	1	0.9	-9.9
Cc1ccc(CC2CC(=O)N(c3nc4ccccc4n3C)C2=O)cc1 (stereo not drawn)	-6.7	1	1	0.9	-6.1
CC(c1ccccc1)N1C(=O)NC(NC(=O)C(C)(C)C)(C(F)(F)F)C1=O (stereo not drawn)	51.7*	0.9	0.9	0.8	7.4
C=CCNC(=S)NNc1nc2c(c(=O)[nH]1)C1(CCCCC1)Cc1ccccc1-2	-2.5	0.8	0.8	0.8	-14.2
COc1ccccc1CC(=O)Nc1ccc2nc(C)sc2c1	61.2*	1	0.9	1	9.4
CCn1c(=N)n(CC(O)c2ccco2)c2ccccc21 (stereo not drawn)	4.0	1	0.9	0.9	8.5
C/C(=N\NC(=S)NCc1ccccc1)c1ccc(Br)cc1	1.6	0.9	0.9	0.9	71.5*
CC(=O)c1ccccc1NS(C)(=O)=O	-12.0	1	1	1.1	-9.0
CCCN(CCC)CCCNC(=O)c1cc2cc3ccc(OC)cc3nc2o1	96.3*	1	0.9	1	11.6
CC(Cl)C(=O)c1c[nH]c2ccccc12 (stereo not drawn)	6.2	1.1	1.2	1.1	-4.3
CCN(CCO)C1CC(=O)N(c2ccccc2C)C1=O (stereo not drawn)	59.8*	1.1	1	1	7.5
CN(C)c1ccc(/C=C/c2ccc3c4ccccc4ccc3[n+]2-c2ccccc2)cc1	100.5*	0.9	1.1	0.3	88.1
CC(C)NCCCCOc1ccc(Br)cc1Cl	99.4*	1.1	1	1.1	8.2
O=C1C2N=NN(CC(=O)N3N=C(c4ccccc4)CC3c3ccc([N+](=O)[O-])cc3)C2C(=O)N1c1ccccc1 (stereo not drawn)	1.2	0.9	0.9	0.9	15.0
CCOC(=O)c1c(NC(=O)CSc2nc3ccccc3c(=O)n2-c2ccccc2)sc(C(C)=O)c1C	15.8	1.2	1.1	1.1	-10.7
CC(=O)N1CCc2cc(S(=O)(=O)NC(CC(C)C)C(=O)N3CCn4c3nc3ccccc34)ccc21 (stereo not drawn)	5.9	0.9	0.9	0.9	18.0
COc1ccc(C(=O)Nc2sc(C)c(-c3ccccc3)c2C#N)cc1OC	25.8	0.9	0.9	0.8	33.4
CC1CCN(CCCNC(=O)c2cc3c(Cl)nc4ccccc4c3s2)CC1	99.8*	1	0.9	1.1	17.0
Cc1cccc(NC(=S)N2CCCCCC2)c1	36.8	1	1	0.9	6.3
